Results reported in ChEMBL document CHEMBL4138173, “Molecular docking, design, synthesis and antifungal activity study of novel triazole derivatives” (2018).
Values after ≈ are worked out from the molar mass of the structure shown. Active and inactive are the calls of the source. No cut-off for these calls is given here.

Experiments:
Candida albicans [1] = test: Antifungal activity against Candida albicans SC5314 after 24 hrs; type: functional; conditions: SC5314, 24 h
How it was run: (§1)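 Broth dilution MIC per NCCLS recommendations. Compounds were dissolved in DMSO in growth medium, then inoculated and incubated at 35 °C, with growth read at 24 h for C. albicans. MIC80 is the first well showing about 80% growth reduction versus the drug-free well. Values are the mean of three replicate tests.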

Aspergillus fumigatus = test: Antifungal activity against Aspergillus fumigatus after 5 to 7 days; type: functional
How it was run: (§2)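 Filamentous fungi were tested by broth dilution following NCCLS recommendations. Compounds were dissolved in DMSO in growth medium, inoculated and incubated at 35 °C, with MIC80 read after 5–7 days. MIC80 is the first well with approximately 80% growth reduction relative to the drug-free well. Results are the mean of three replicates.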

Cryptococcus neoformans = test: Antifungal activity against Cryptococcus neoformans after 72 hrs; type: functional
How it was run: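 NCCLS-based broth dilution against C. neoformans. Test agents were in DMSO in growth medium, inoculated and held at 35 °C, and MIC80 was read at 72 h. MIC80 is the first well with roughly 80% less growth than the drug-free well. Each value averages three replicate tests.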

Nakaseomyces glabratus = test: Antifungal activity against Candida glabrata after 5 to 7 days; type: functional
Candida albicans [2] = test: Antifungal activity against Candida albicans SC5314 infected in ICR mouse assessed as increase in host survival at 1 mg/kg, po qd for 7 days starting from 2 hrs post infection measured up to 20 days; type: functional, organism-based
How it was run: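 Male ICR mice (18–22 g, ten per group) were immunosuppressed with intraperitoneal cyclophosphamide 100 mg/kg once daily for 3 days. They were then infected with 0.4 ml of […] C. albicans SC5314. Oral dosing in 0.5% carboxymethylcellulose suspension began 2 h post-infection, with vehicle-only controls. Read-out was mean survival days over 20 days.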

Pichia kudriavzevii = test: Antifungal activity against Candida krusei after 5 to 7 days; type: functional
How it was run: (§3)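 MIC measured by broth dilution per NCCLS recommendations. Compounds were dissolved in DMSO in growth medium, inoculated and incubated at 35 °C. MIC80 is the first well with approximately 80% lower growth than the drug-free well. Values are the mean of three replicate tests.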

Candida tropicalis = test: Antifungal activity against Candida tropicalis after 24 hrs; type: functional; how it was run: as §3
Nannizzia gypsea = test: Antifungal activity against Microsporum gypseum after 5 to 7 days; type: functional; how it was run: as §2
Trichophyton rubrum = test: Antifungal activity against Trichophyton rubrum after 5 to 7 days; type: functional
How it was run: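 Broth dilution per NCCLS recommendations against an ATCC strain; compounds dissolved in DMSO in growth medium; incubated at 35 °C. MIC80 is the first well with about 80% growth reduction versus the drug-free well, read at 5–7 days for filamentous fungi. Values are the mean of three replicate tests.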

Candida parapsilosis = test: Antifungal activity against Candida parapsilosis after 5 to 7 days; type: functional; conditions: Lodderomyces parapsilosis
Candida albicans [3] = test: Antifungal activity against Candida albicans SCY0109 after 24 hrs; type: functional; conditions: SCY0109, 24 h; how it was run: as §1

Row | Structure (SMILES) | MIC80 (Candida albicans [1]) [µg/mL] | MIC80 (Aspergillus fumigatus) [µg/mL] | MIC80 (Cryptococcus neoformans) [µg/mL] | also measured
1 | C[C@@H](n1cc(-c2ccccc2)nn1)[C@](O)(Cn1cncn1)c1ccc(F)cc1F | 0.125 (≈ 0.315 µM) | 16 (≈ 40.4 µM) | 0.0625 (≈ 0.158 µM) | 
2 | Cc1ccc(-c2cn([C@H](C)[C@](O)(Cn3cncn3)c3ccc(F)cc3F)nn2)cc1 | 0.125 (≈ 0.305 µM) | > 64 | 0.0625 (≈ 0.152 µM) | 
3 | C[C@@H](NCC1CC1)[C@](O)(Cn1cncn1)c1ccc(F)cc1F | 0.125 (≈ 0.388 µM) | 8 (≈ 24.8 µM) | 0.125 (≈ 0.388 µM) | 
4 | OC(Cn1cncn1)(Cn1cncn1)c1ccc(F)cc1F [FLUCONAZOLE] | 1 (≈ 3.27 µM) | > 64 | 2 (≈ 6.53 µM) | MIC80 (Nakaseomyces glabratus): 1 µg/mL (≈ 3.27 µM); Activity (Candida albicans [2]): Active; MIC80 (Pichia kudriavzevii): 32 µg/mL (≈ 104 µM); MIC80 (Candida tropicalis): 32 µg/mL (≈ 104 µM); MIC80 (Nannizzia gypsea): 8 µg/mL (≈ 26.1 µM); MIC80 (Trichophyton rubrum): 1 µg/mL (≈ 3.27 µM); MIC80 (Candida parapsilosis): 0.5 µg/mL (≈ 1.63 µM); MIC80 (Candida albicans [3]): 0.25 µg/mL (≈ 0.816 µM)
5 | C[C@@H](c1ncncc1F)[C@](O)(Cn1cncn1)c1ccc(F)cc1F [VORICONAZOLE] | 0.0312 (≈ 0.0895 µM) | 0.25 (≈ 0.716 µM) | 0.0312 (≈ 0.0895 µM) | MIC80 (Nakaseomyces glabratus): 0.0312 µg/mL (≈ 0.0895 µM); MIC80 (Pichia kudriavzevii): 0.25 µg/mL (≈ 0.716 µM); MIC80 (Candida tropicalis): 0.25 µg/mL (≈ 0.716 µM); MIC80 (Nannizzia gypsea): 0.25 µg/mL (≈ 0.716 µM); MIC80 (Trichophyton rubrum): 0.125 µg/mL (≈ 0.358 µM); MIC80 (Candida parapsilosis): 0.0312 µg/mL (≈ 0.0895 µM); MIC80 (Candida albicans [3]): 0.0156 µg/mL (≈ 0.0447 µM)
6 | C[C@@H](n1cc(-c2cccs2)nn1)[C@](O)(Cn1cncn1)c1ccc(F)cc1F | 0.0625 (≈ 0.155 µM) | 16 (≈ 39.8 µM) | 0.0625 (≈ 0.155 µM) | 
7 | CCC(C)N[C@H](C)[C@](O)(Cn1cncn1)c1ccc(F)cc1F (stereo partly specified) | 0.125 (≈ 0.385 µM) | 4 (≈ 12.3 µM) | 0.125 (≈ 0.385 µM) | 
8 | C[C@@H](N=[N+]=[N-])[C@](O)(Cn1cncn1)c1ccc(F)cc1F | 0.0156 (≈ 0.053 µM) | 8 (≈ 27.2 µM) | 0.0625 (≈ 0.212 µM) | 
9 | CCCCN[C@H](C)[C@](O)(Cn1cncn1)c1ccc(F)cc1F | 0.125 (≈ 0.385 µM) | 8 (≈ 24.7 µM) | 0.125 (≈ 0.385 µM) | 
10 | CCc1ccc(-c2cn([C@H](C)[C@](O)(Cn3cncn3)c3ccc(F)cc3F)nn2)cc1 | 0.5 (≈ 1.18 µM) | > 64 | 0.5 (≈ 1.18 µM) | 
11 | CCCN(C1CC1)[C@H](C)[C@](O)(Cn1cncn1)c1ccc(F)cc1F | 1 (≈ 2.85 µM) | 8 (≈ 22.8 µM) | 2 (≈ 5.71 µM) | 
12 | C[C@@H](N1CCCC1)[C@](O)(Cn1cncn1)c1ccc(F)cc1F | 0.125 (≈ 0.388 µM) | 1 (≈ 3.1 µM) | 0.125 (≈ 0.388 µM) | 
13 | CCCCCN[C@H](C)[C@](O)(Cn1cncn1)c1ccc(F)cc1F | 0.125 (≈ 0.369 µM) | 4 (≈ 11.8 µM) | 0.125 (≈ 0.369 µM) | 
14 | COCCCN[C@H](C)[C@](O)(Cn1cncn1)c1ccc(F)cc1F | 0.25 (≈ 0.734 µM) | 2 (≈ 5.88 µM) | 0.5 (≈ 1.47 µM) | 
15 | CCN1CCN([C@H](C)[C@](O)(Cn2cncn2)c2ccc(F)cc2F)CC1 | 2 (≈ 5.47 µM) | 64 (≈ 175 µM) | 2 (≈ 5.47 µM) | 
16 | C[C@@H](n1cc(-c2ccccc2Cl)nn1)[C@](O)(Cn1cncn1)c1ccc(F)cc1F | 0.0156 (≈ 0.0362 µM) | 16 (≈ 37.1 µM) | 0.0156 (≈ 0.0362 µM) | 
17 | C[C@@H](NC1CCCCC1)[C@](O)(Cn1cncn1)c1ccc(F)cc1F | 0.5 (≈ 1.43 µM) | 8 (≈ 22.8 µM) | 0.5 (≈ 1.43 µM) | 
18 | C[C@@H](n1cc(CN)nn1)[C@](O)(Cn1cncn1)c1ccc(F)cc1F | 0.25 (≈ 0.716 µM) | > 64 | 0.25 (≈ 0.716 µM) | 
19 | C[C@@H](n1cc(-c2ccc(N)cc2)nn1)[C@](O)(Cn1cncn1)c1ccc(F)cc1F | 0.5 (≈ 1.22 µM) | > 64 | 0.5 (≈ 1.22 µM) | 
20 | C[C@@H](N(C)C1CC1)[C@](O)(Cn1cncn1)c1ccc(F)cc1F | 0.125 (≈ 0.388 µM) | 8 (≈ 24.8 µM) | 0.125 (≈ 0.388 µM) | 
21 | C[C@@H](n1cc(-c2ccc(F)cc2)nn1)[C@](O)(Cn1cncn1)c1ccc(F)cc1F | 0.0625 (≈ 0.151 µM) | 32 (≈ 77.2 µM) | 0.0625 (≈ 0.151 µM) | 
22 | C[C@@H](n1cc(-c2ccccc2F)nn1)[C@](O)(Cn1cncn1)c1ccc(F)cc1F | 0.125 (≈ 0.302 µM) | 32 (≈ 77.2 µM) | 0.125 (≈ 0.302 µM) | 
